According to ChEMBL document CHEMBL2434860, “Nitroreductase-activated nitric oxide (NO) prodrugs” (Bioorg Med Chem Lett, 2013):

How the values were obtained:
[1] = Half life in aqueous buffer assessed as nitric oxide release at pH 7.4; format: physicochemical
DLD-1 [2] = assay: Antiproliferative activity against human DLD1 cells assessed as cell viability at 100 uM after 72 hrs by MTT assay in presence of Escherichia coli NTR and NADPH (reference value: 107.4%); format: functional; conditions: DLD-1, 72 h, read-out: Activity
How it was run: (§1)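 DLD-1 human colon adenocarcinoma cells seeded at 3 × […] cells/well overnight in complete RPMI 1640. Treated with compound from DMSO stock (1% DMSO final), with or without E. coli nitroreductase (6 mg/2 mL DPBS stock) and NADPH (0.5 mM stock in DPBS). Incubated 72 h at 37 °C. MTT added for 4 h, formazan dissolved in DMSO, absorbance read at 570 nm for viability.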

DLD-1 [3] = assay: Antiproliferative activity against human DLD1 cells assessed as cell viability at 50 uM after 72 hrs by MTT assay in presence of Escherichia coli NTR and NADPH (reference value: 107.4%); format: functional; conditions: DLD-1, 72 h, read-out: Activity; how it was run: as §1
DLD-1 [4] = assay: Antiproliferative activity against human DLD1 cells assessed as cell viability at 100 uM after 72 hrs by MTT assay in absence of Escherichia coli NTR and NADPH (reference value: 107.4%); format: functional; conditions: DLD-1, 72 h, read-out: Activity; how it was run: as §1
DLD-1 [5] = assay: Antiproliferative activity against human DLD1 cells assessed as cell viability at 50 uM after 72 hrs by MTT assay in absence of Escherichia coli NTR and NADPH (reference value: 107.4%); format: functional; conditions: DLD-1, 72 h, read-out: Activity; how it was run: as §1
DLD-1 [6] = assay: Antiproliferative activity against human DLD1 cells assessed as cell viability at 25 uM after 72 hrs by MTT assay in absence of Escherichia coli NTR and NADPH (reference value: 107.4%); format: functional; conditions: DLD-1, 72 h, read-out: Activity; how it was run: as §1
DLD-1 [7] = assay: Cytotoxicity against human DLD1 cells assessed as cell viability at 25 uM after 72 hrs by MTT assay in presence of Escherichia coli NTR and NADPH (reference value: 107.4%); format: functional; conditions: DLD-1, 72 h, read-out: Activity; how it was run: as §1
[8] = Stability of the compound in phosphate buffer at pH 7.0 assessed as nitric oxide release at 50 uM after 1 hr by chemiluminescence assay in absence of Escherichia coli NTR and presence of NADPH; format: physicochemical; conditions: pH 7, 1 h
How it was run: (§2)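 Compound at 50 µM was incubated at 37 °C in pH 7.0 phosphate buffer with NADPH, with or without E. coli nitroreductase. After 1 h, an aliquot was injected into a chemiluminescence NO analyser (argon carrier) whose reservoir held NaI/acetic acid, so nitrite was also counted as NO. The signal was calibrated against NaNO2 standards. Values are averages of two independent runs.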

[9] = Prodrug conversion in phosphate buffer at pH 7.0 assessed as Escherichia coli NTR-mediated decomposition measuring nitric oxide release at 50 uM after 1 hr by chemiluminescence assay in presence of NADPH; format: physicochemical; conditions: pH 7, 1 h; how it was run: as §2
[10] = Prodrug conversion in phosphate buffer at pH 7.0 assessed as Escherichia coli NTR-mediated decomposition measuring compound remaining at 50 uM after 1 hr by HPLC analysis in presence of NADPH; format: physicochemical; conditions: pH 7, 1 h
How it was run: (§3)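 Compound at 50 µM (from a 10 mM DMSO stock) was stirred at 37 °C in pH 7.0 phosphate buffer with NADPH, with or without E. coli nitroreductase; the blank had no enzyme. After 1 h, an aliquot was analysed by reverse-phase C-18 HPLC (70% MeCN:H2O, 1 mL/min) for compound remaining. Values are averages of two independent runs.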

[11] = Stability of the compound in phosphate buffer at pH 7.0 assessed as compound remaining at 50 uM after 1 hr by HPLC analysis in absence of Escherichia coli NTR and presence of NADPH; format: physicochemical; conditions: pH 7, 1 h; how it was run: as §3
DLD-1 [12] = assay: Antiproliferative activity against human DLD1 cells assessed as cell viability at 75 uM after 72 hrs by MTT assay in presence of Escherichia coli NTR and NADPH relative to control; format: functional; conditions: DLD-1, 72 h, read-out: Activity; how it was run: as §1
DLD-1 [13] = assay: Antiproliferative activity against human DLD1 cells assessed as cell viability at 75 uM after 72 hrs by MTT assay in absence of Escherichia coli NTR and presence of NADPH; format: functional; conditions: DLD-1, 72 h, read-out: Activity; how it was run: as §1
HeLa [14] = assay: Cytotoxicity against human HeLa cells assessed as cell viability at 25 uM after 72 hrs by MTT assay in presence of Escherichia coli NTR and NADPH (reference value: 67.2%); format: functional; conditions: read-out: Activity
HeLa [15] = assay: Cytotoxicity against human HeLa cells assessed as cell viability at 10 uM after 72 hrs by MTT assay in presence of Escherichia coli NTR and NADPH (reference value: 67.2%); format: functional; conditions: read-out: Activity
HeLa [16] = assay: Cytotoxicity against human HeLa cells assessed as cell viability at 1 uM after 72 hrs by MTT assay in presence of Escherichia coli NTR and NADPH (reference value: 67.2%); format: functional; conditions: read-out: Activity
HeLa [17] = assay: Cytotoxicity against human HeLa cells assessed as cell viability at 25 uM after 72 hrs by MTT assay in absence of Escherichia coli NTR and NADPH (reference value: 88.2%); format: functional; conditions: read-out: Activity
HeLa [18] = assay: Cytotoxicity against human HeLa cells assessed as cell viability at 1 uM after 72 hrs by MTT assay in absence of Escherichia coli NTR and NADPH (reference value: 88.2%); format: functional; conditions: read-out: Activity
HeLa [19] = assay: Cytotoxicity against human HeLa cells assessed as cell viability at 10 uM after 72 hrs by MTT assay in absence of Escherichia coli NTR and NADPH (reference value: 88.2%); format: functional; conditions: read-out: Activity
DLD-1 [20] = assay: Antiproliferative activity against human DLD1 cells assessed as cell viability at 10 uM after 72 hrs by MTT assay in presence of Escherichia coli NTR and NADPH (reference value: 86.3%); format: functional; conditions: DLD-1, 72 h, read-out: Activity; how it was run: as §1
DLD-1 [21] = assay: Antiproliferative activity against human DLD1 cells assessed as cell viability at 1 uM after 72 hrs by MTT assay in presence of Escherichia coli NTR and NADPH (reference value: 86.3%); format: functional; conditions: DLD-1, 72 h, read-out: Activity; how it was run: as §1
DLD-1 [22] = assay: Antiproliferative activity against human DLD1 cells assessed as cell viability at 25 uM after 72 hrs by MTT assay in absence of Escherichia coli NTR and presence of NADPH (reference value: 74.8%); format: functional; conditions: DLD-1, 72 h, read-out: Activity; how it was run: as §1
DLD-1 [23] = assay: Antiproliferative activity against human DLD1 cells assessed as cell viability at 10 uM after 72 hrs by MTT assay in absence of Escherichia coli NTR and presence of NADPH (reference value: 74.8%); format: functional; conditions: DLD-1, 72 h, read-out: Activity; how it was run: as §1
DLD-1 [24] = assay: Antiproliferative activity against human DLD1 cells assessed as cell viability at 1 uM after 72 hrs by MTT assay in absence of Escherichia coli NTR and presence of NADPH (reference value: 74.8%); format: functional; conditions: DLD-1, 72 h, read-out: Activity; how it was run: as §1
[25] = Prodrug conversion in phosphate buffer at pH 6.5 assessed as Escherichia coli NTR-mediated decomposition measuring nitric oxide release at 50 uM after 5 mins; format: physicochemical; conditions: pH 6.5, 5 min
How it was run: (§4)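 Compound at 50 µM was reacted with E. coli nitroreductase and NADPH in phosphate buffer at pH 6.5 or at pH 7.4 (PBS), stirred at 37 °C. Aliquots were injected at set time points into a chemiluminescence NO analyser with an NaI/acetic acid reservoir, which also converts nitrite to NO. The signal was calibrated with NaNO2 standards.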

[26] = Prodrug conversion in phosphate buffer at pH 7.4 assessed as Escherichia coli NTR-mediated decomposition measuring nitric oxide release at 50 uM after 5 mins; format: physicochemical; conditions: pH 7.4, 5 min; how it was run: as §4
HeLa [27] = assay: Cytotoxicity against human HeLa cells assessed as cell viability after 72 hrs by MTT assay in presence of Escherichia coli NTR and NADPH; format: functional, cell-based
DLD-1 [28] = assay: Antiproliferative activity against human DLD1 cells assessed as cell viability at 25 uM after 72 hrs by MTT assay in presence of Escherichia coli NTR and NADPH (reference value: 86.3%); format: functional; conditions: DLD-1, 72 h, read-out: Activity; how it was run: as §1

Compound | t1/2 [1] [s] | Stability [8] | Drug metabolism [9] [µM] | Stability [10] [%] | Stability [11] | viability at 75 µM (DLD-1 [12]) [%] | viability at 75 µM (DLD-1 [13]) [%] | further results
CCN(CC)/[N+]([O-])=N/[O-].[Na+] | 120 | – | – | – | – | – | – | –
O=C(OCc1ccc([N+](=O)[O-])cc1)c1ccccc1 | – | Stable | 1.1 | 68 | Stable | – | – | viability at 100 µM (DLD-1 [2]): 50.5%; viability at 50 µM (DLD-1 [3]): 85.5%; viability at 100 µM (DLD-1 [4]): 84.5%; viability at 50 µM (DLD-1 [5]): 89.2%; viability at 25 µM (DLD-1 [6]): 98.3%; viability at 25 µM (DLD-1 [7]): 93.4%
[Na+].[O-]/N=[N+](\[O-])N1CCCC1 | 2 | – | – | – | – | – | – | –
CCN(CC)/[N+]([O-])=N/OCc1ccc([N+](=O)[O-])cc1 | – | Stable | 6.8 | 60 | Stable | 27.5 | 79.2 | –
O=[N+]([O-])c1ccc(CO/N=[N+](\[O-])N2CCCC2)cc1 | – | Stable | 18.3 | 28 | Stable | 48.5 | 68.6 | –
CN(C)/[N+]([O-])=N/OCc1ccc([N+](=O)[O-])cc1 | – | Stable | 13.6 | 60 | Stable | 32.2 | 74.7 | –
CC1CCCCN1/[N+]([O-])=N/OCc1ccc([N+](=O)[O-])cc1 (configuration not stated) | – | Stable | 19.7 | 31 | Stable | 10.2 | 53 | viability at 25 µM (HeLa [14]): 6.9%; viability at 10 µM (HeLa [15]): 31.1%; viability at 1 µM (HeLa [16]): 56.6%; viability at 25 µM (HeLa [17]): 24.6%; viability at 1 µM (HeLa [18]): 76.9%; viability at 10 µM (HeLa [19]): 65.3%; viability at 10 µM (DLD-1 [20]): 30.8%; viability at 1 µM (DLD-1 [21]): 38.6%; viability at 25 µM (DLD-1 [22]): 63.7%; viability at 10 µM (DLD-1 [23]): 69.1%; viability at 1 µM (DLD-1 [24]): 82.1%; Drug metabolism [25]: 6 µM; Drug metabolism [26]: 17 µM; Activity (HeLa [27]): Dose-dependent effect; viability at 25 µM (DLD-1 [28]): 12.5%
CN(C)/[N+]([O-])=N/[O-].[Na+] | 24 | – | – | – | – | – | – | –
